Results pooled from the literature.
Each line is one published result; the experiments were not run side by side.
LGALS4 C-terminal domain: Galectin-4, C-terminal domain (LGALS4, Homo sapiens, UniProt P56470)
PIM1: Serine/threonine-protein kinase pim-1 (PIM1, Homo sapiens, UniProt P11309)
CDK2 with cyclin A2: Cyclin-dependent kinase 2, with cyclin A2 (CDK2, Homo sapiens, UniProt P24941)
CDK2: Cyclin-dependent kinase 2 (CDK2, Homo sapiens, UniProt P24941)
CTSB: Cathepsin B (CTSB, Homo sapiens, UniProt P07858)

| Compound | target | test | endpoint | result |
| --- | --- | --- | --- | --- |
| CC(C)Oc1ccc(S(=O)(=O)c2ccc(Oc3cc(OCC(N)=O)c(C(=O)C(Cl)Cl)cc3[N+](=O)[O-])cc2)cc1 | [Pyruvate dehydrogenase (acetyl-transferring)] kinase isozyme 4, mitochondrial (PDK4, Homo sapiens, UniProt Q16654) | enzyme activity, inhibitor, ATP luminescence | IC50 | 17.2 µM |
| CC(=O)c1nn(-c2ccc(C)cc2)/c(=N/N=C(\C)c2ccc(NC(=O)c3ccccc3)cc2)s1 | Cyclin-dependent kinase 8, with cyclin C (CDK8, Homo sapiens, UniProt P49336) | enzyme activity, inhibitor | IC50 | 0.267 µM |
| CC1OC(OC2C(OC3C(CO)OC(O)C(O)C3O)OC(CO)C(O)C2OC2OC(CO)C(O)C(O)C2O)C(O)C(O)C1O (stereo not drawn) | LGALS4 C-terminal domain | binding, NMR | Kd | 170 µM |
| CCCOc1nc(-c2cccc(O)c2)cc(-c2cc3cc(OC)ccc3nc2N2CCOCC2)c1C#N | PIM1 | enzyme activity, inhibitor | IC50 | 0.095 µM |
| C[C@H]1C[C@H]2[C@@H]3CCC4=CC(=O)C=C[C@]4(C)[C@@]3(Cl)[C@@H](O)C[C@]2(C)[C@@]1(O)C(=O)CO | ADGRG3 (Homo sapiens, UniProt Q86Y34) | β-arrestin recruitment, agonist | EC50 | 3.49 µM |
| Nc1ccccc1NC(=O)c1ccc(CNc2ccc(NC3=C(Cl)C(=O)c4cccnc4C3=O)cc2)cc1 | M-phase inducer phosphatase 3 (Homo sapiens, UniProt P30307) | enzyme activity, inhibitor | IC50 | 0.23 µM |
| CC(=O)Nc1c(N)nc(SCC(=O)NN)[nH]c1=O | CDK2 with cyclin A2 | enzyme activity, inhibitor | IC50 | 0.172 µM |
| O=C(O)Cc1csc(NC(=O)c2cc3ccccc3[nH]2)n1 | CDK2 | enzyme activity, inhibitor, ELISA | IC50 | 1.71 µM |
| CCOC(=O)/C=C/C(=O)[C@H](CC(C)C)NC(=O)[C@H](Cc1ccccc1)NC(=O)[C@H](Cc1ccccc1)N=[N+]=[N-] (mixture of isomers) | CTSB | enzyme activity, inhibitor | IC50 | 0.32 µM |
| Cc1ccc2oc(=O)cc(NCCO)c2c1 | Alpha-1A adrenergic receptor (Adra1a, Rattus norvegicus, UniProt P43140) | calcium signal, antagonist | IC50 | 1820 µM |
| CCOC(=O)[C@H]1O[C@@H]1C(=O)N[C@@H](CC(C)C)C(=O)NCCC(C)C | CTSB | enzyme activity, inhibitor | IC50 | 0.012 µM |
| COc1cc(N2CCC(N3CCN(C)CC3)CC2)ccc1Nc1ncc(Cl)c(Nc2ccccc2P(C)(C)=O)n1 | Multidrug and toxin extrusion protein 1 (SLC47A1, Homo sapiens, UniProt Q96FL8) | transporter uptake, inhibitor | Ki | 780 nM |
| NCCCNc1ncnc2c1ncn2[C@@H]1O[C@H](CN(CC#Cc2cccc(C(N)=O)c2)CC[C@H](N)C(=O)O)[C@@H](O)[C@H]1O | Nicotinamide N-methyltransferase (NNMT, Homo sapiens, UniProt P40261) | enzyme activity, inhibitor, fluorescence | IC50 | 0.15 µM |
| CC(C)C[C@H](NC(=O)[C@H](Cc1ccccc1)NC(=O)OCc1ccccc1)C(=O)C=O | CTSB | enzyme activity, inhibitor | IC50 | 4.36 µM |
| CC(=O)Nc1c(N)nc(SCC(=O)N/N=C/c2ccc([N+](=O)[O-])cc2)[nH]c1=O | CDK2 with cyclin A2 | enzyme activity, inhibitor | IC50 | 0.189 µM |
| COc1ccc2[nH]c(C(=O)Nc3nc(CC(=O)O)cs3)cc2c1 | CDK2 | enzyme activity, inhibitor, ELISA | IC50 | 3.19 µM |
| CC(=O)NC1C(OC2C(O)C(CO)OC(OC3C(CO)OC(O)C(O)C3O)C2OC2OC(C)C(O)C(O)C2O)OC(CO)C(O)C1O (stereo not drawn) | LGALS4 C-terminal domain | binding, NMR | Kd | 63 µM |
| CCOc1nc(-c2cccc(O)c2)cc(-c2cc3cc(OC)ccc3nc2N2CCOCC2)c1C#N | PIM1 | enzyme activity, inhibitor | IC50 | 0.11 µM |
